Measurements as given in BindingDB's records for doi:10.1021/jm010131q (National Center For Genetic Engineering and Biotechnology …, 2002).

How the values were obtained:
[1] = molecular target: Bifunctional dihydrofolate reductase-thymidylate synthase (Plasmodium falciparum (isolate K1 / Thailand), UniProt P13922); experiment: Inhibition of the wild-type dihydrofolate reductase (DHFR)
Summary of the method: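 Assay at 25 °C: 50 mM TES pH 7.0, 75 mM β-mercaptoethanol, 1 mg/mL BSA, 100 µM H2folate and 100 µM NADPH. NADPH oxidation followed at 340 nm. Ki derived from IC50 as Ki(1+[S]/Km), assuming competitive inhibition.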

[2] = Antiplasmodial activity IC50 against Plasmodium falciparum K1CB1 DHFR double-mutant ([…])

Bifunctional dihydrofolate reductase-thymidylate synthase, sequence (P13922 whole entry): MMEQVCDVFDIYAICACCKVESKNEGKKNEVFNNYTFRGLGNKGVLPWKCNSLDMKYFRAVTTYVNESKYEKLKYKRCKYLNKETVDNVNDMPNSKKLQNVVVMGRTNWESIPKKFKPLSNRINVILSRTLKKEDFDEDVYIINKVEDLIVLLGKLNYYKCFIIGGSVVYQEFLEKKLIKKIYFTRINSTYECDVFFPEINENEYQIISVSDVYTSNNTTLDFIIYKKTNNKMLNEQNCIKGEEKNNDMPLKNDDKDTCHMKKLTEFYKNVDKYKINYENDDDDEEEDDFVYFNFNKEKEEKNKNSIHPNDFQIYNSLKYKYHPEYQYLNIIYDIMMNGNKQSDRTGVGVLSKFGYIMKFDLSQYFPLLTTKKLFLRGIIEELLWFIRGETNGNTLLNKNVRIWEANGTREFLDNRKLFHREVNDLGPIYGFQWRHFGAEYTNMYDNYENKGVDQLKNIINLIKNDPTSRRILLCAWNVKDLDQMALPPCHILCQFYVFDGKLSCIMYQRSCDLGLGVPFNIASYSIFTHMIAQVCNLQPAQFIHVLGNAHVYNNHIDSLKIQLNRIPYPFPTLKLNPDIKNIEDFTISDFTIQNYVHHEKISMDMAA

SMILES	Ki [1]	IC50 [2]
CCc1nc(N)nc(N)c1-c1ccc(Cl)cc1Cl [5-(2,4-Dichloro-phenyl)-6-ethyl-pyrimidine-2,4-diamine]	0.0126 µM	22.5 µM
COc1cc(Cc2cnc(N)nc2N)ccc1OCc1cc(OC)c(OC)c(OC)c1 [5-[3-Methoxy-4-(3,4,5-trimethoxy-benzyloxy)-benzyl]-pyrimidine-2,4-diamine]	0.0006 µM	27.8 µM
Nc1ncc(-c2cccc(Cl)c2)c(N)n1 [5-(3-Chloro-phenyl)-pyrimidine-2,4-diamine]	0.0063 µM	8.8 µM
CCCCCCc1nc(N)nc(N)c1-c1ccccc1 [6-hexyl-5-phenylpyrimidine-2,4-diamine]	–	1.3 µM
CCc1nc(N)nc(N)c1-c1ccc(OC)cc1	0.0009 µM	> 25 µM
Nc1ncc(-c2ccccc2)c(N)n1 [5-Phenyl-pyrimidine-2,4-diamine]	–	19.4 µM
Nc1nc(N)c(-c2cccc(Cl)c2)c(CCOCCCOc2ccccc2)n1 [5-(3-chlorophenyl)-6-[2-(3-phenoxypropoxy)ethyl]pyrimidine-2,4-diamine]	–	3.3 µM
CCc1nc(N)nc(N)c1-c1ccc(Br)cc1 [5-(4-bromophenyl)-6-ethylpyrimidine-2,4-diamine]	0.0003 µM	25 µM
Nc1nc(N)c(-c2cccc(Cl)c2)c(CCCc2ccccc2)n1	–	3 µM
CCOc1c(Br)cc(-c2c(N)nc(N)nc2CC)cc1Br [5-(3,5-Dibromo-4-ethoxy-phenyl)-6-ethyl-pyrimidine-2,4-diamine]	0.007 µM	17.4 µM
Nc1nc(N)c(-c2ccccc2)c(CCCc2ccccc2)n1	–	2.3 µM
Nc1nc(N)c(-c2ccc(Cl)cc2)c(CCCc2ccccc2)n1 [5-(4-Chloro-phenyl)-6-(3-phenyl-propyl)-pyrimidine-2,4-diamine]	–	10.6 µM
Cc1nc(N)nc(N)c1-c1cccc(Cl)c1 [5-(3-chlorophenyl)-6-methylpyrimidine-2,4-diamine]	–	4.8 µM
Cc1nc(N)nc(N)c1-c1ccccc1	0.0109 µM	30.8 µM
COC(=O)CCCc1nc(N)nc(N)c1-c1cccc(Cl)c1 [4-[2,6-Diamino-5-(3-chloro-phenyl)-pyrimidin-4-yl]-butyric acid methyl ester]	–	36.3 µM
Cc1nc(N)nc(N)c1-c1ccc(Cl)cc1	0.002 µM	60.1 µM

SMILES	Ki [1]	IC50 [2]
CCc1nc(N)nc(N)c1-c1ccc(C)cc1 [6-ethyl-5-(4-methylphenyl)pyrimidine-2,4-diamine]	–	12.7 µM
COC(=O)CCCc1nc(N)nc(N)c1-c1ccc(Cl)cc1	–	22.3 µM
CCc1nc(N)nc(N)c1-c1ccc(OCc2ccc(Cl)cc2Cl)c(OC)c1 [5-[4-(2,4-Dichloro-benzyloxy)-3-methoxy-phenyl]-6-ethyl-pyrimidine-2,4-diamine]	0.001 µM	> 50 µM
COc1ccc(CCCc2nc(N)nc(N)c2-c2cccc(Cl)c2)cc1 [5-(3-Chloro-phenyl)-6-[3-(4-methoxy-phenyl)-propyl]-pyrimidine-2,4-diamine]	–	2.7 µM
CCc1nc(N)nc(N)c1-c1ccc(-c2ccccc2)cc1 [5-Biphenyl-4-yl-6-ethyl-pyrimidine-2,4-diamine]	0.188 µM	4.4 µM
COc1cc(Cc2cnc(N)nc2N)ccc1OCCCc1ccccc1 [5-[3-Methoxy-4-(3-phenyl-propoxy)-benzyl]-pyrimidine-2,4-diamine]	0.0018 µM	11.7 µM
CCc1nc(N)nc(N)c1-c1ccc2c(c1)OCO2 [5-Benzo[1,3]dioxol-5-yl-6-ethyl-pyrimidine-2,4-diamine]	–	21.5 µM
Nc1ncc(Cc2ccc(OCCCOc3cc(Cl)c(Cl)cc3Cl)cc2)c(N)n1 [5-{4-[3-(2,4,5-Trichloro-phenoxy)-propoxy]-benzyl}-pyrimidine-2,4-diamine]	0.0009 µM	3.5 µM
COc1cc(Cc2cnc(N)nc2N)cc(OC)c1OCc1ccccc1 [5-(4-Benzyloxy-3,5-dimethoxy-benzyl)-pyrimidine-2,4-diamine]	0.0042 µM	30.1 µM
Nc1ncc(-c2ccc(Cl)cc2)c(N)n1 [5-(4-chlorophenyl)pyrimidine-2,4-diamine]	0.0024 µM	26.2 µM
CCc1nc(N)nc(N)c1-c1cccc(Cl)c1 [5-(3-chlorophenyl)-6-ethylpyrimidine-2,4-diamine]	–	1.3 µM
COC(=O)CCCc1nc(N)nc(N)c1-c1ccccc1 [4-(2,6-Diamino-5-phenyl-pyrimidin-4-yl)-butyric acid methyl ester]	–	31.3 µM
CCc1nc(N)nc(N)c1-c1ccccc1	–	3.3 µM
CCc1nc(N)nc(N)c1-c1ccc(Cl)c(Cl)c1	–	17.4 µM
COc1cc(COc2cc(Cc3cnc(N)nc3N)ccc2OCc2ccccc2)cc(OC)c1OC [5-[4-Benzyloxy-3-(3,4,5-trimethoxy-benzyloxy)-benzyl]-pyrimidine-2,4-diamine]	0.0121 µM	17.5 µM
CCc1nc(N)nc(N)c1-c1ccc(C(C)(C)C)cc1 [5-(4-tert-butylphenyl)-6-ethylpyrimidine-2,4-diamine]	0.0006 µM	3.9 µM
